Assay results gathered from unrelated publications.
Compare with care: the assays were run in different laboratories.
Target: Serine/threonine-protein kinase PAK 4 (PAK4, Homo sapiens, UniProt O96013)

| SMILES | test | setting | quantity | result |
| --- | --- | --- | --- | --- |
| Cc1ccc(C(=O)Nc2ccc(CN3CCN(C)CC3)c(C(F)(F)F)c2)cc1C#Cc1cnc2cccnn12 | enzyme activity, inhibitor | 23.5 nM | remaining activity | 91% |
| COc1cc(/C=C/C(=O)CC(=O)/C=C/c2ccc(O)c(OC)c2)ccc1O | enzyme activity, inhibitor | 1 µM | activity vs control | 78% |
| CNC(=O)c1cc(Oc2ccc(NC(=O)Nc3ccc(Cl)c(C(F)(F)F)c3)cc2)ccn1 | enzyme activity, inhibitor | 0.3 µM | inhibition | -11% |
| COc1cc(-c2cc(-c3ccc(N4CCNCC4)cc3)cnc2C)cc(OC)c1OC | enzyme activity, inhibitor | 0.1 µM | inhibition | 1% |
| Cc1ccc(Nc2nccc(N(C)c3ccc4c(C)n(C)nc4c3)n2)cc1S(N)(=O)=O | enzyme activity, inhibitor | 10 µM | inhibition | 35% |
| CSc1nc(C)c(-c2ccnc(Nc3ccc(N4CCOCC4)cc3)c2)[nH]1 | enzyme activity, inhibitor | 10 µM | inhibition | -3.9% |
| O=C(Nc1cnn(-c2csc(C(=O)NC3COC3)c2)c1)Nc1ccccc1Cl | enzyme activity, inhibitor | 5 µM | remaining activity | 98.9% |
| Cc1cc(NC(=O)c2cccc3cc(-c4cccc5[nH]nc(N)c45)ccc23)ccc1F | enzyme activity, inhibitor | 0.1 µM | activity vs control | 97% |
| CC(C)(O)[C@H]1CC[C@H](Nc2ccc3ncc(-c4cccc(C(F)(F)F)c4)n3n2)CC1 | enzyme activity, inhibitor | 1 µM | remaining activity | 98% |
| Cc1c(NC(=O)c2cc(C(N)=O)nc3cc(F)ccc23)c(C(F)(F)F)nn1Cc1ccc(C(C)(C)C)cc1 | cell-free assay, competition with immobilised ligand | 1 µM | remaining binding | 100% |
| COc1cc(Cl)c(C(=O)N[C@@H](CN[C@H]2CC[C@@H](N)CC2)Cc2ccc(C#N)cc2)cc1-c1ccc(CN[C@H](C)c2ccc(C)cc2)o1 | enzyme activity, inhibitor | 1 µM | remaining activity | 102% |
| c1ccc(N2CCN(Cc3nc4ccccc4[nH]3)CC2)nc1 | cell-free assay, competition with immobilised ligand | 1 µM | remaining binding | 93% |
| O=C(Nc1cnn(-c2csc(C(=O)NC3COC3)c2)c1)Nc1c(F)cccc1Cl | enzyme activity, inhibitor | 5 µM | remaining activity | 107% |
| NS(=O)(=O)c1cc(NC(=O)C2(c3ccccc3Cl)CC2)ccc1Oc1cccc(Cl)c1 | cell-free assay, competition with immobilised ligand | 1 µM | remaining binding | 74% |
| Cc1cnc(NC2CCOCC2)nc1-n1cnc(C(=O)NC(CN)c2cc(F)cc(Cl)c2)c1 (stereo not shown) | enzyme activity, inhibitor, radiometric | 1 µM | remaining activity | 96% |
| FC(F)(F)Oc1cccc(-c2cnc3ccc(-c4ccncc4)nn23)c1 | enzyme activity, inhibitor, radiometric | 5 µM | activity vs control | 64% |
| COc1cc(-c2cn(C3CCc4c(F)cccc4N(CC(F)(F)F)C3=O)nn2)ccc1-n1cnc(C)c1 (stereo not shown) | cell-free assay, competition with immobilised ligand | 1 µM | remaining binding | 99% |

| SMILES | test | setting | quantity | result |
| --- | --- | --- | --- | --- |
| COc1cc2c(N3CCN(C(=O)Nc4ccc(OC(C)C)cc4)CC3)ncnc2cc1OCCCN1CCCCC1 | cell-free assay | 0.5 µM | remaining signal | 103% |
| O=C(CSc1nc2nccnc2c(=O)n1CCc1ccccc1)Nc1nccs1 | enzyme activity, inhibitor | 10 µM | inhibition | 2% |
| CC1=C(C#N)C(c2ccc3c(c2)c(NC(=O)c2ccccc2C)nn3C)C(C#N)=C(C)N1 | cell-free assay, competition with immobilised ligand | 1 µM | remaining binding | 100% |
| O=C1NC(=O)c2cc(Nc3ccc(F)cc3)c(Nc3ccc(F)cc3)cc21 | cell-free assay | 0.5 µM | remaining signal | 95.1% |
| CC(C)(C)c1nc2c(s1)c1nc(N)ncc1c1ccc(NS(=O)(=O)c3c(F)cccc3F)c(F)c12 | enzyme activity, inhibitor, radiometric | 1 µM | remaining activity | 86% |
| Cc1ccc(NC(=O)c2ccc(C)c(C(F)(F)F)c2)cc1C#Cc1nn(C2CCC(O)CC2)c2ncnc(N)c12 (stereo not shown) | cell-free assay | 10 µM | remaining signal | 88% |
| Oc1ccc(-c2nc(-c3ccncc3)c(-c3ccc(F)cc3)[nH]2)cc1 | cell-free assay | 0.5 µM | remaining signal | 98.6% |
| COc1cc(Nc2cnc(C#N)c(O[C@H](C)CN(C)C)n2)ncc1-c1cnn(C)c1 | enzyme activity, inhibitor, radiometric | 10 µM | remaining activity | 70% |
| Cc1[nH]c(/C=C2\C(=O)Nc3ccc(F)cc32)c(C)c1C(=O)N[C@H]1CCN(C(=O)N(C)C)C1 | enzyme activity, inhibitor | 1 µM | remaining activity | 105% |
| CCCS(=O)(=O)Nc1ccc(F)c(C(=O)c2c[nH]c3ncc(-c4ccc(Cl)cc4)cc23)c1F | enzyme activity, inhibitor | 1 µM | inhibition | < 10% |
| C[C@@H]1CN(c2cc(-c3n[nH]c4ccc(OC5(C)CC5)cc34)ncn2)C[C@H](C)O1 | cell-free assay, competition with immobilised ligand | 0.1 µM | remaining binding | 97% |
| CC(C)(C)C(=O)c1sc(NC2CCCCC2)nc1N | enzyme activity, inhibitor | 10 µM | remaining activity | 88% |
| CCC(=O)N[C@H]1CC[C@@H](C(=O)N(C)c2ccc(-c3nc4ccccc4o3)cc2)C1 | cell-free assay, competition with immobilised ligand | 1 µM | remaining binding | 100% |
| CCN(CC)CCNC(=O)c1c(C)[nH]c(/C=C2\C(=O)Nc3ccc(F)cc32)c1C | enzyme activity, inhibitor | 0.3 µM | inhibition | -9% |
| FC(F)c1nc2ccccc2n1-c1nc(N2CCOCC2)nc(N2CCOCC2)n1 | enzyme activity, inhibitor | 10 µM | remaining activity | 92% |
| CN(C(=O)c1ccccc1)c1cc(N(C)c2ccc3c(c2)CCc2ccc(C(=O)NCCN4CCOCC4)cc2C3=O)ccc1F | cell-free assay, competition with immobilised ligand | 1 µM | remaining binding | 83% |
| CCN(CC)CCNC(=O)c1c(C)[nH]c(/C=C2\C(=O)Nc3ccc(F)cc32)c1C | enzyme activity, inhibitor | 1 µM | remaining activity | 82% |
